Assay [1] in a line: Her2 expression decrease, cell viability multiplex – SKBR3 breast tumor cells, AlphaScreen, ATP viability, primary screen (AID 461;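 active = Her2 level under about 52% in both replicate screens, with viability over 70% of control, limit read from the data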;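 as to Her2 level: lower value means less Her2 protein in the cells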;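 as to viability: percent of carrier control wells set as 100% viability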). The conditions noted are these: SKBR3 Her2 protein level, 18-24 h, measured here: SKBR3 viability, ATP luminescence, at 10 µM. On the technique in general: In Alpha technology, singlet oxygen from a donor bead excites a nearby acceptor bead.
For assay [2], the target named is Receptor tyrosine-protein kinase erbB-2 (Homo sapiens) (UniProt P04626). The assay is described as above. The conditions noted are these: 18-24 h, at 10 µM, stronger effect = lower value.
A short description of assay [3]: reduced viability of SK-BR-3 breast cancer cells – cell-based, 24 h, human, pilot screen (AID 572;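 active = viability at or below 10% of carrier control in both of two separate runs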;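 also: compound exposure lasted between 18 and 24 h rather than exactly 24 h; 100% = carrier-treated control wells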). The conditions noted are these: SK-BR-3 viability, CellTiter-Glo luminescence, at 10 µM, stronger effect = lower value. On the technique in general: Cellular ATP, detected with luciferase, serves as a proxy for viable cell number.
A short description of assay [4]: HUVEC growth inhibition – cell-based, human, primary screen (AID 575;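 active = viability at or below 30% in both replicate assays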;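 also: 100% = median of untreated cell wells with 0.1% DMSO on each plate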). The conditions noted are these: HUVEC proliferation, CellTiter-Glo luminescence, 72 h; at 10 µM; stronger effect = lower value. In a few lines: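 Timing: 72 h treatment at 37 °C; material: HUVEC primary cells; technique: CellTiter-Glo luminescence measuring cellular ATP; controls: vehicle and MePR control wells; measure: percent of median DMSO-control luminescence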

Assay [5] can be described thus: H69AR cell proliferation blockers – human, duplicate replicates, primary screen (AID 580;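 active = viability at or under a set limit in both replicates, limit being median viability minus 3 SD, cut at about 48% in these data, passing the limit was not always enough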;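 also: 100% = mean luminescence of untreated wells and 0% = no signal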). The conditions noted are these: H69AR lung tumor cells viability, ATP luminescence, 72 h; at 10 µM; stronger effect = lower value.
The nature of assay [6]: MRP1 drug-resistance reversers in H69AR cells – cell-based, doxorubicin co-treatment, pilot screen (AID 601;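 active = viability loss from added drug above about 55%, and viability with drug at most 40%, in both replicates, limit read from the data, passing the limit was not always enough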). Conditions: CellTiter-Glo, 72 h, at 10 µM; for differential viability (reversal): stronger effect = higher value.
Assay [7] is described as follows: yeast transport mutant growth inhibition pilot in 384-well plates, post-Golgi transport modulator project (AID 636; in the data active = inhibition above about 31%). The conditions noted are these: absorbance 615 nm, about 18 h, stronger effect = higher value.
Assay [8] is described as follows: growth suppression of yeast trafficking mutant, preliminary HTS, modulators of trafficking downstream of Golgi apparatus project, 1536-format plate, OD 615 nm (AID 637). Conditions: yeast transport mutant growth, absorbance 615 nm, 18 h; stronger effect = higher value.
[9] abbreviates: H69AR cells + 2 uM doxorubicin, measured here: viability with 2 uM doxorubicin, stronger effect = lower value.
Where [10] appears, read: H69AR cells, compound alone cytotoxicity.

Structures are written as SMILES. Activity calls are given as the source filed them. Rule as the data show it, unless noted: active = inhibition above about 30%; inactive = the rest.

Sequence of Receptor tyrosine-protein kinase erbB-2 (Homo sapiens) (P04626 whole entry, looked up): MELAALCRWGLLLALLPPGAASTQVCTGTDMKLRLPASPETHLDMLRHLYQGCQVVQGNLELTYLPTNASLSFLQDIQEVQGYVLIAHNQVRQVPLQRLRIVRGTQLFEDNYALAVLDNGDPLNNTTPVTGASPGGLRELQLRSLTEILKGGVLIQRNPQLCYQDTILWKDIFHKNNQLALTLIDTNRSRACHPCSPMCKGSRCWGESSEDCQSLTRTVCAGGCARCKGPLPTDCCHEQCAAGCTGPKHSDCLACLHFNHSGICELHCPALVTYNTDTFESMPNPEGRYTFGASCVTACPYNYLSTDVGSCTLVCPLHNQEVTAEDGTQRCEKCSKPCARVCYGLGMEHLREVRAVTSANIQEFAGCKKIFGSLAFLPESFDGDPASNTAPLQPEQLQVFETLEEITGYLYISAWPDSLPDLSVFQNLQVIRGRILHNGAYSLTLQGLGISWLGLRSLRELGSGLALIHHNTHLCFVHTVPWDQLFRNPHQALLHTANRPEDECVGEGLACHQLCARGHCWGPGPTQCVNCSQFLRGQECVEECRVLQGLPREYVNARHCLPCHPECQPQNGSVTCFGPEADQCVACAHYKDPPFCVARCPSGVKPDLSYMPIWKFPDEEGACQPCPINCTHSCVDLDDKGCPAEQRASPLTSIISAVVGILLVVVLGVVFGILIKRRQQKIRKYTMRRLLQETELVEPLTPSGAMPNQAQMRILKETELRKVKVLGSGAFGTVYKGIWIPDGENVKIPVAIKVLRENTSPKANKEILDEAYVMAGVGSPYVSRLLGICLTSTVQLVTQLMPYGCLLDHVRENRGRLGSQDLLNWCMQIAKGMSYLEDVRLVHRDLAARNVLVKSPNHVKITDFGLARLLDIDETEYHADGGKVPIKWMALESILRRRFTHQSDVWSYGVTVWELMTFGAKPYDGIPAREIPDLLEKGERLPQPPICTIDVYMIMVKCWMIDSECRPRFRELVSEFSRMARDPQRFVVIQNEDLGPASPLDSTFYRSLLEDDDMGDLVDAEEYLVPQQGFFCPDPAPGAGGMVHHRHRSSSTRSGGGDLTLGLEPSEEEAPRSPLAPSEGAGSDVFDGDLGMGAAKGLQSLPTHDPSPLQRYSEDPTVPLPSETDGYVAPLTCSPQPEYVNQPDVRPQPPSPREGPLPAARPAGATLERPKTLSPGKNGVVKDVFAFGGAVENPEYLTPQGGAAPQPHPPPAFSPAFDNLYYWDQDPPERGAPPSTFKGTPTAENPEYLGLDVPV

One may read the viability as a read-out of living cells in per cent, often relative to untreated cells. One may read the inhibition as the relative decrease from the control value, in per cent. For the compound `Cc1ccc(-c2noc(-c3ccccc3C(=O)NCC3CCCO3)n2)cc1` (stereo not given), the viability in assay [1] was 91%; in assay [3], 91% (inactive); in assay [4], 100% (inactive); in assay [5] it was 100% (inactive); in assay [6] (setting [9]), 94.4%; in assay [6] (setting [10]), 100%. Also, the Her2 level in assay [2] was 107% (inactive). The differential viability (reversal) in assay [6] (H69AR cells + 2 uM doxorubicin) was 5.99% (inactive). In addition, the inhibition in assay [7] was -0.13% (inactive); in assay [8] it was -3.97% (inactive).

In the case of `O=C(Nn1cnnc1)c1cc2c(s1)CCCC2`, the viability in assay [1] is 100%; in assay [3] it was 100% (inactive); in assay [4], 80% (inactive); in assay [5], 102% (inactive); in assay [6] (setting [9]) it was 104%; in assay [6] (setting [10]) it was 102%. Moreover, the Her2 level in assay [2] is 95.5% (inactive). Moreover, the differential viability (reversal) in assay [6] (H69AR cells + 2 uM doxorubicin) is -2.61% (inactive). The inhibition was -3.42% (inactive) in assay [7] and -4% (inactive) in assay [8].

Turning to `COc1ccccc1OC(=O)c1ccc2nsnc2c1`, the viability in assay [1] is 110%; in assay [3], 110% (inactive); in assay [4], 91.8% (inactive); in assay [5], 100% (inactive); in assay [6] (setting [9]) it was 88.4%; in assay [6] (setting [10]) it was 100%. Also, the Her2 level in assay [2] is 89% (inactive). Moreover, the differential viability (reversal) in assay [6] (H69AR cells + 2 uM doxorubicin) was 11.6% (inactive). For the same compound, the figures for the inhibition in assay [7] and in assay [8] were -8.16% (inactive) and -6.55% (inactive), respectively.

`O=C(Cn1nnc(-c2ccncc2)n1)Nc1ccc2c(c1)CCC2`: the viability in assay [1] was 112%; in assay [3] it was 112% (inactive); in assay [4], 107% (inactive); in assay [5], 110% (inactive); in assay [6] (setting [9]), 96.4%; in assay [6] (setting [10]), 110%. In assay [2], the Her2 level is 93.5% (inactive). Also, in assay [6] (H69AR cells + 2 uM doxorubicin), the differential viability (reversal) is 13.3% (inactive). Moreover, the inhibition in assay [7] was -6.45% (inactive); in assay [8] it was 2.38% (inactive).

For `CS(=O)(=O)Nc1ccc(C(=O)NCc2ccco2)cc1`, the viability in assay [1] was 88.5%; in assay [3], 88.5% (inactive); in assay [4] it was 104% (inactive); in assay [5] it was 103% (inactive); in assay [6] (setting [9]), 101%; in assay [6] (setting [10]), 103%. Besides, in assay [2], the Her2 level was 106% (inactive). Besides, the differential viability (reversal) in assay [6] (H69AR cells + 2 uM doxorubicin) was 2.3% (inactive). The results for the inhibition in assay [7] and in assay [8] were -1.05% (inactive) and -5.16% (inactive), respectively.

Turning to `COc1ccc(C(=O)N2CCSC2=S)cc1OC`, the viability is 97.5% in assay [1]; 97.5% (inactive) in assay [3]; 89.4% (inactive) in assay [4]; 82.1% (inactive) in assay [5]; 93.6% in assay [6] (setting [9]); 82.1% in assay [6] (setting [10]). Besides, the Her2 level in assay [2] is 96% (inactive). The differential viability (reversal) in assay [6] (H69AR cells + 2 uM doxorubicin) is -11.5% (inactive). Further, the inhibition in assay [7] was -2.21% (inactive); in assay [8], -1.67% (inactive).

In the case of `CCOC(=O)CN(C(=O)CSc1nnc(-c2ccncc2)n1CCCN(C)C)c1ccccc1`, the viability in assay [1] is 107%; in assay [3], 107% (inactive); in assay [4] it was 106% (inactive); in assay [5], 87.6% (inactive); in assay [6] (setting [9]), 78.1%; in assay [6] (setting [10]) it was 87.6%. Besides, the Her2 level in assay [2] is 98.5% (inactive). Moreover, the differential viability (reversal) in assay [6] (H69AR cells + 2 uM doxorubicin) was 9.5% (inactive). For the same compound, the figures for the inhibition in assay [7] and in assay [8] were -5.19% (inactive) and 1.9% (inactive), respectively.

As to `Cn1cc(C(=O)c2ccc(F)cc2)cc1-c1nc2ccccc2n1C`, the viability in assay [1] is 91%; in assay [3], 91% (inactive); in assay [4] it was 76% (inactive); in assay [5] it was 102% (inactive); in assay [6] (setting [9]), 92%; in assay [6] (setting [10]) it was 102%. For the same compound, the Her2 level in assay [2] was 65% (inactive). Further, in assay [6] (H69AR cells + 2 uM doxorubicin), the differential viability (reversal) is 10% (inactive). For the same compound, the inhibition in assay [7] was -0.4% (inactive); in assay [8], 1.64% (inactive).

For `O=C(NC1CCCCC1)n1c(=O)oc2ccc(Cl)cc21`, the viability in assay [1] is 118%; in assay [3], 118% (inactive); in assay [4], 94.8% (inactive); in assay [5] it was 94.2% (inactive); in assay [6] (setting [9]), 76.7%; in assay [6] (setting [10]), 94.2%. In addition, in assay [2], the Her2 level was 92% (inactive). Further, the differential viability (reversal) in assay [6] (H69AR cells + 2 uM doxorubicin) was 17.5% (inactive). Further, the inhibition in assay [7] was -2.73% (inactive); in assay [8], -7.62% (inactive).

For the compound `CC(O)c1n(C)c(Cl)c[n+]1C` (stereo not given), the viability is 114% in assay [1]; 114% (inactive) in assay [3]; 109% (inactive) in assay [4]; 103% (inactive) in assay [5]; 106% in assay [6] (setting [9]); 103% in assay [6] (setting [10]). The Her2 level in assay [2] is 95% (inactive). In addition, the differential viability (reversal) in assay [6] (H69AR cells + 2 uM doxorubicin) was -3.03% (inactive). The inhibition is -0.66% (inactive) in assay [7] and 6.39% (inactive) in assay [8].

On to `O=C(c1ccc2ccccc2n1)N1CCN(c2ccccc2)CC1`, for which the viability was 88.5% in assay [1]; 88.5% (inactive) in assay [3]; 100% (inactive) in assay [4]; 112% (inactive) in assay [5]; 98.6% in assay [6] (setting [9]); 112% in assay [6] (setting [10]). Besides, the Her2 level in assay [2] was 86% (inactive). Moreover, the differential viability (reversal) in assay [6] (H69AR cells + 2 uM doxorubicin) is 13.8% (inactive). Besides, the inhibition was -4.19% (inactive) in assay [7] and -3.61% (inactive) in assay [8].

For `Cc1cc(C)nc(NC(=O)c2c(-c3c(Cl)cccc3Cl)noc2C)n1`, the viability is 84% in assay [1]; 84% (inactive) in assay [3]; 94% (inactive) in assay [4]; 85.1% (inactive) in assay [5]; 90.3% in assay [6] (setting [9]); 85.1% in assay [6] (setting [10]). Also, in assay [2], the Her2 level is 98.5% (inactive). The differential viability (reversal) in assay [6] (H69AR cells + 2 uM doxorubicin) is -5.23% (inactive). The figures for the inhibition in assay [7] and in assay [8] were -7.73% (inactive) and -6.03% (inactive), respectively.

Turning to `O=c1c2nnn(Cc3ccccc3)c2ncn1-c1ccccc1`, the viability in assay [1] was 103%; in assay [3], 103% (inactive); in assay [4] it was 111% (inactive); in assay [5], 108% (inactive); in assay [6] (setting [9]), 103%; in assay [6] (setting [10]), 108%. The Her2 level in assay [2] was 90.5% (inactive). The differential viability (reversal) in assay [6] (H69AR cells + 2 uM doxorubicin) was 5.12% (inactive). In addition, the inhibition is -6.27% (inactive) in assay [7] and 4.1% (inactive) in assay [8].

Regarding `CC(C)(C)OC(=O)N1CCC(C(=O)N[C@H](Cc2ccccc2)C(=O)O)CC1`, the viability was 101% in assay [1]; 101% (inactive) in assay [3]; 108% (inactive) in assay [4]; 98.2% (inactive) in assay [5]; 95.1% in assay [6] (setting [9]); 98.2% in assay [6] (setting [10]). In assay [2], the Her2 level is 93.5% (inactive). The differential viability (reversal) in assay [6] (H69AR cells + 2 uM doxorubicin) was 3.02% (inactive). In addition, the inhibition in assay [7] is -10.4% (inactive); in assay [8], 3.5% (inactive).

For the origin of these results see PubChem BioAssay.
